For 10 compounds, Kd, IC50 and Activity results are on record in ChEMBL document CHEMBL1269004, “Synthesis of a 6-methyl-7-deaza analogue of adenosine that potently inhibits replication of polio and dengue viruses” (J Med Chem, 2010).

As usually defined, the IC50 is the midpoint of a concentration-inhibition curve.

Molecules are shown by their SMILES. Calls of active or inactive are those of the source. No cut-off for these calls is given here. Where only a bound is given, the exact number is not on record here.

A short description of assay [1]: Binding affinity to Poliovirus RNA-dependent RNA polymerase. Details: species or system Enterovirus C. Conditions: read-out: Kd(app).
Assay [2] can be described thus: Cytotoxicity against human HeLaS3 cells after 7 hrs by celltiter-glo assay. It counts as cell-based. Conditions: HeLa S3, 7 h. The method, boiled down: (§1)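 HeLa S3 cells (4 × 10^3/well, plated 24 h before) exposed to a nucleoside concentration series at 37 °C, final 0.1% DMSO, for 7, 24 or 48 h. Cells PBS-washed; viability read as ATP-dependent luminescence (CellTiter-Glo) after 10 min at 22 °C. IC50 from a four-parameter fit of luminescence vs concentration.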

Assay [3] is described as follows: Cytotoxicity against human HeLaS3 cells at 100 uM after 24 hrs by celltiter-glo assay. The format is cell-based. Conditions: HeLa S3, 24 h. The method, boiled down:
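HeLa S3 cells (4 × 10^3/well) treated 24 h at 37 °C in 0.1% DMSO. Viability measured as ATP luminescence (CellTiter-Glo) after PBS wash, read after 10 min at 22 °C, and reported as % viable cells.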

The test system of assay [4] is dengue virus type 2. As to the kind of experiment: Antiviral activity against Dengue virus type 2 in Vero cells assessed as inhibition of viral replication after 6 days using neutral red dye by plaque assay. It counts as functional, organism-based. Conditions: 144 h. The method, boiled down: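 Cells infected with DENV2, then treated for 24 h at 37 °C with a concentration series in 1% DMSO media. Supernatant overlaid with 0.9% low-melting agarose in EMEM/0.5% FBS for 6 days at 37 °C, then a second agarose layer with 0.015% neutral red added overnight. Plaques counted as PFU/ml; IC50 from a four-parameter fit of titer vs concentration.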

In assay [5] the test system is dengue virus type 2. Kind of assay: Antiviral activity against Dengue virus type 2 in Vero cells assessed as inhibition of viral RNA replication […] by RT-PCR analysis. The format is functional, organism-based.
The test system of assay [6] is Enterovirus C. As to the kind of experiment: Antiviral activity against Poliovirus infected in human HeLaS3 cells assessed as inhibition of viral replication treated 1 hr before infection measured after 2 days. The format is functional, organism-based. Conditions: HeLa S3. The procedure, abridged:
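HeLa S3 cells (1 × 10^5, plated 1 day prior) pretreated 1 h at 37 °C with nucleoside in 0.1% DMSO media, then infected with 1 × 10^6 PFU PV in PBS for 15 min at room temperature. Refed with nucleoside-containing media and infected 6 h at 37 °C. Cell-associated virus released by 3 freeze-thaw cycles and titered by plaque assay on HeLa S3 under 1% agarose for 2 days, with crystal violet stain. IC50 from a four-parameter fit.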

The nature of assay [7]: Cytotoxicity against human HeLaS3 cells after 48 hrs by celltiter-glo assay. The format is cell-based. Conditions: HeLa S3, 48 h. The method, boiled down: as §1
On the technique in general: In ATP-based viability assays light output follows the ATP content of the culture.

Assay [8] has as its system dengue virus type 2. Kind of assay: Antiviral activity against Dengue virus type 2 in BHK-21 cells assessed as inhibition of viral replication after 24 hrs by luciferase assay. The note with it: BHK-21, 24 h. The format is functional, organism-based. The procedure, abridged: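 BHK-21 cells stably carrying a luciferase DENV2 replicon, grown in DMEM/F-12 with 10% FBS. Seeded 24 h ahead, then exposed for 24 h to a nucleoside concentration series in media with 1% DMSO. Cells PBS-washed and lysed; luciferase luminescence read on the lysate.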

Assay [9] can be described thus: Cytotoxicity against human HeLaS3 cells after 24 hrs by celltiter-glo assay. It counts as cell-based. Conditions: HeLa S3, 24 h. The procedure, abridged:
as §1

Assay [10] has as its system Enterovirus C. Kind of assay: Activity at Poliovirus RNA-dependent RNA polymerase assessed as incorporation into opposite adenine and guanine of viral RNA by denaturing PAGE analysis. The method, boiled down: (§2)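 Pre-assembled PV 3Dpol–sym/sub primer/template (32P end-labelled) complex formed for 3 min at 30 °C. Reaction at 30 °C in 50 mM HEPES pH 7.5 with 10 mM 2-mercaptoethanol, 5 mM MgCl2, 1 µM 3Dpol, 0.5 µM duplex RNA and 0.5 mM NTP, started by adding nucleotide. Stopped at 1, 5 or 10 min, run on denaturing PAGE, phosphorimaged, and expressed as % incorporation relative to the natural NTP.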

The subject of assay [11] is Enterovirus C. Kind of assay: Activity at Poliovirus RNA-dependent RNA polymerase assessed as incorporation into opposite cytosine of viral RNA after 30 mins by denaturing PAGE analysis.
In assay [12] the test system is Enterovirus C. As to the kind of experiment: Activity at Poliovirus RNA-dependent RNA polymerase assessed as incorporation into opposite uracil and cytosine of viral RNA by denaturing PAGE analysis. The procedure, abridged:
as §2

`Nc1ncnc2c1ncn2[C@@H]1O[C@H](COP(=O)(O)OP(=O)(O)OP(=O)(O)O)[C@@H](O)[C@H]1O` [ADENOSINE TRIPHOSPHATE]: the Kd in [1] amounted to 134 µM.

As for `Cc1ncnc2c1ccn2[C@@H]1O[C@H](CO)[C@@H](O)[C@H]1O`, the IC50 in [2] was more than 100 µM; in assay [3], 0.986 µM; in assay [4], 0.062 µM; in assay [5], 0.039 µM; in assay [6], 0.011 µM; in assay [7], 0.224 µM. Further, the IC50 in assay [8] is 0.877 µM.

Regarding `Cc1ccnc2c1ncn2[C@@H]1O[C@H](CO)[C@@H](O)[C@H]1O`, the IC50 was more than 100 µM in assay [2]; more than 100 µM in [9]; more than 10 µM in assay [6]; more than 10 µM in assay [7]; more than 10 µM in [8].

For `Cc1nccc2c1ncn2[C@@H]1O[C@H](CO)[C@@H](O)[C@H]1O`, the IC50 in assay [2] was more than 100 µM; in assay [9] it was more than 100 µM; in assay [6] it was more than 10 µM; in assay [7] it was more than 100 µM; in [8], more than 10 µM.

In the case of `Cc1ncnc2c1ncn2[C@@H]1O[C@H](CO)[C@@H](O)[C@H]1O`, the IC50 in assay [2] amounted to 17.7 µM; in [9], 6.68 µM; in assay [6], 1.01 µM; in [7], 2.2 µM; in [8] it was 5.46 µM.

On to `Cc1ncnc2c1ncn2[C@@H]1O[C@H](COP(=O)(O)OP(=O)(O)OP(=O)(O)O)[C@@H](O)[C@H]1O`, for which the result in assay [10] was inactive. In addition, the Kd in [1] worked out at 170 µM. Also, the Activity in [11] amounted to 40%. The outcome in assay [12] was Active.

`COC[C@H]1O[C@@H](n2ccc3c(C)ncnc32)[C@H](O)[C@@H]1O`: the IC50 in assay [2] is more than 100 µM; in [9], more than 100 µM; in assay [6], more than 10 µM; in assay [7] it was more than 100 µM; in assay [8] it was more than 10 µM.

Regarding `Cc1ncnc2c1ccn2[C@@H]1O[C@H](COP(=O)(O)OP(=O)(O)OP(=O)(O)O)[C@@H](O)[C@H]1O`, the outcome in assay [10] was inactive. Also, the Kd in assay [1] amounted to 120 µM. Further, the Activity in assay [11] came out at 60%. Further, the result in assay [12] was Active.

As for `NC(=O)c1ncn([C@@H]2O[C@H](COP(=O)(O)OP(=O)(O)OP(=O)(O)O)[C@@H](O)[C@H]2O)n1` [RTP], the Kd in assay [1] came out at 496 µM.

With `Nc1ncnc2c1ccn2[C@@H]1O[C@H](CO)[C@@H](O)[C@H]1O` [TUBERCIDIN], the IC50 in assay [2] is 1.44 µM; in assay [9], 0.819 µM; in [6], 0.03 µM; in assay [7] it was 0.4 µM.
